Experimental data as given in PMC7953034 (Journal of Pesticide Science, 2021).
Read-outs that look alike come from different tables or passages of the source.

Experiments:
DmNobo [1] = molecular target: T1, DmNobo (Drosophila melanogaster, UniProt Q7JYX0); assay: GST activity inhibition assay; type: biochemical
Method in brief: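 Recombinant DmNobo from E. coli was used. Test compounds were serially diluted two-fold in DMSO (stock series from 2.5 mM down), then premixed with enzyme and GSH before 3,4-DNADCF was added. The final mix was 100 mM sodium phosphate pH 6.5, 25 ng·mL⁻¹ DmNobo, 1 mM GSH, 0.005% Tween 20 and 1 µM substrate. Fluorescence of the conjugate (ex 485/em 538 nm) was read every 30 s for 3 min. Relative activity was activity with/without compound; IC50 was taken from duplicate assays, with SD.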

DmNobo [2] = molecular target: T1, DmNobo; assay: Crystal structures of DmNobo complexed with inhibitors; conditions: for # of bound molecules in the H-site: crystal structure of DmNobo complex; for Conformational change of Phe39: apo vs compound-bound; for GSH requirement for binding: crystals soaked with or without GSH; for GS-conjugation: observed in crystal structure with GSH
Method in brief: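 DmNobo was expressed in E. coli BL21(DE3) from a pCold III construct and purified by GSH affinity and size-exclusion chromatography. Crystals were grown over 34% (v/v) PPG400, 80 mM Bis-Tris pH 6.4. They were soaked 2 days in 42.5% PPG400, 100 mM Bis-Tris pH 6.4 with 30 mM test compound, ±10 mM GSH, then flash-frozen. Synchrotron data were phased by molecular replacement using apo DmNobo. Contacts were defined as ≤4.0 Å.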

DmNobo [3] = molecular target: T1, DmNobo; conditions: crystal structure PDB ID: 6KEP; cited from earlier work

T1 sequence (Q7JYX0 whole entry): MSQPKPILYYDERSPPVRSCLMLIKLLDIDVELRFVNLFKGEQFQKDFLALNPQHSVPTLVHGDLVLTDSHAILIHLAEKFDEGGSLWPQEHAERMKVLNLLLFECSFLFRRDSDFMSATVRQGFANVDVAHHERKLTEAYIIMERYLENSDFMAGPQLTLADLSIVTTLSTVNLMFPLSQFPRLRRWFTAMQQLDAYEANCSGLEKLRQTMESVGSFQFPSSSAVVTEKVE

SMILES | IC50 (DmNobo [1]) [µM] | # of bound molecules in the H-site (DmNobo [2]) | Conformational change of Phe39 (DmNobo [2]; crystal structure) | GSH requirement for binding (DmNobo [2]) | GS-conjugation (DmNobo [2]) | # of bound molecules in the H-site (DmNobo [3]) | Different conformations of the inhibitor in subunits A and B (DmNobo [2]; crystal structure) | inhibitory activity against DmNobo (in words) (DmNobo [1]; GSH-conjugation activity, 3,4-DNADCF)
Nc1ccc(N2CCc3sccc3C2)nc1 [TDP015, 6-(6,7-dihydrothieno[3,2-c]pyridin-5(4H)-yl)-3-pyridinamine] | 3.32 ± 0.81 | 2 | YES | GSH-dependent and YES | YES | – | – | –
C[C@]12CC[C@@H]3c4ccc(O)cc4CC[C@H]3[C@@H]1CC[C@@H]2O [17β-Estradiol, 17β-estradiol] | – | – | – | – | – | 1 | – | –
Cc1ccc(C(C)(C)C)cc1S(=O)(=O)Nc1ccccc1C(=O)O [TDP013, 2-(5-tert-butyl-2-methyl-benzenesulfonylamino)-benzoic acid] | 8.94 ± 1.65 | 1 | YES | – | – | – | YES | –
COc1cccc(C2=NC(C)(C)NC(c3cc(Br)ccc3O)C2)c1 (stereo not drawn) [TDP011, 4-bromo-2-[4-(3-methoxyphenyl)-2,2-dimethyl-5,6-dihydro-1H-pyrimidin-6-yl]phenol] | 6.72 ± 1.48 | 1 | YES | GSH-dependent and YES | YES | – | – | –
O=C1CS(=O)(=O)N(Cc2ccc(F)cc2)c2ccsc21 [TDP012, 1-(4-fluorobenzyl)-1H-thieno[3,2-c][1,2]thiazin-4(3H)-one 2,2-dioxide] | 3.1 ± 0.77 | 1 | YES | GSH-dependent and YES | YES | – | – | –
CC1(C)CC(=O)CC(=O)C1 [TDP045, 5,5-dimethyl-1,3-cyclohexanedione] | > 1000 | 1 | – | – | YES | – | – | did not exhibit a strong inhibitory activity
